A selection: hits, their analogues and other compounds. The true share with any hit is near 2.1%.
ARNT-TACC3 inh: disruptors of human ARNT/TACC3 interaction. Q9Y6A5. AlphaScreen His-ARNT PAS-B/GST-TACC3 binding, luminescence; TACC3 fragment carries E629A point mutation. inhibition, % at 9.99 µM. 0.66% of 390,000 active. AID 623870;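 active = mean inhibition of replicates at least 50% and at least half of replicates each reaching 50%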;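 also: 0% = complete ARNT plus TACC3 wells and 100% = ARNT alone without TACC3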
CAL PDZ FP-1: CAL PDZ (human) peptide binding inhibition; Q9HD26; purified CAL PDZ, TMR-peptide fluorescence polarization, 1 h; inhibition, % at 24.9 µM; 0.92% of 300,000 active;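 active = mean inhibition of at least 30% with at least half of replicates also reaching 30%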;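 also: 0% = DMSO neutral control and 100% = excess unlabeled competitor peptide PRC23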
CAL PDZ FP-2: blocks peptide binding to human CAL PDZ domain. Q9HD26. purified CAL PDZ, TMR-peptide fluorescence polarization, 1 h. inhibition, % at 20 µM. 0.02% of 330,000 active;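 active = highest replicate inhibition of at least 40%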;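 also: plate controls were DMSO neutral control wells for no effect and unlabeled competitor peptide control wells for full effect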
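Test system: tagged CAL PDZ domain / Buffer or medium: sodium phosphate/NaCl buffer pH 7.4 with TCEP, IgG, Thesit / Reagent: TMR-labelled reporter peptide T*-PRC34 bound in PDZ groove / Compound dosing: single point, 20 µM / Schedule: 1 h incubation at room temperature before polarization reading / Technique: fluorescence polarization (mP) / Benchmarks: unlabelled peptide, DMSO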
miR122 inh: miR-122 inhibition in Huh7 cells. 0.3% of 340,000 active. Huh7 miR-122 Renilla luciferase sensor, 48 h; neutral wells = 0, positive control = 100. AID 602342. activation (reporter increase), % at 12.5 µM;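 active = mean replicate activation score at least 90 and every replicate individually at or above 90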;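 also: higher luciferase means less miR-122 activity so hits act as miR-122 inhibitors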
SR-BI DiI inh: mouse SR-BI HDL lipid transfer inhibition; Q61009; ldlA[mSR-BI] CHO cells, DiI-HDL uptake fluorescence, 3 h; inhibition, % at 12.5 µM; 0.96% of 320,000 active;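 active = mean replicate inhibition of at least 70% and a set share of replicates each scoring 70 or more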;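 also: 0% = median of neutral control wells and 100% = median of positive control wells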
Target sequence (Q61009 whole entry, looked up): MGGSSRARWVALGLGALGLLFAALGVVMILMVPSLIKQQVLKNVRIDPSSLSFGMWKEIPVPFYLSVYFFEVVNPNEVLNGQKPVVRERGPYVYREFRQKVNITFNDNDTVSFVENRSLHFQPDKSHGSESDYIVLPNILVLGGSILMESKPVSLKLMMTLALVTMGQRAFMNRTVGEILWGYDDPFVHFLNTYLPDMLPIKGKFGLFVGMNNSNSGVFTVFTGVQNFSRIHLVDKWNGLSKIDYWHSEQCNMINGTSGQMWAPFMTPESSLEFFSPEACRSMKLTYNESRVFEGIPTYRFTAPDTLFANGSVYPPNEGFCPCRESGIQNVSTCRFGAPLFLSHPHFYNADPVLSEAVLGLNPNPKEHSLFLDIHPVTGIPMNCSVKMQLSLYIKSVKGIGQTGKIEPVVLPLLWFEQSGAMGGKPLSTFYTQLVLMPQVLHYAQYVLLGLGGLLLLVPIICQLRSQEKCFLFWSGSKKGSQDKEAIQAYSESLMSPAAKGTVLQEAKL
SR-BI uptake up: enhances SR-BI lipid uptake from DiI-HDL | CHO ldlA[mSR-BI] cells, DiI-HDL uptake fluorescence, 3 h; 100 = double the neutral-control signal | activation, % at 12.5 µM | 0.096% of 320,000 active | AID 504775;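 active = mean replicate activation of at least 60% and every replicate at or above 60%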;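 also: 0% = median plate neutral-control signal and 100% = twice that signal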
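Material: SR-BI-overexpressing, LDLR-lacking CHO cells | Dosing: Single compound concentration, delivered by pin transfer | Probe or stimulus: Labelled HDL, 10 µg/mL | Signal: Bottom-read cell fluorescence after medium removal, ex 550/em 595 nm | Schedule: 3 h, 37 °C | Evaluation: HDL uptake via cellular fluorescence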
Numbers without * were called inactive; x = no result shown; [ ] = another dose, or the depositor's remark.

SMILES | ARNT-TACC3 inh | CAL PDZ FP-1 | CAL PDZ FP-2 | miR122 inh | SR-BI DiI inh | SR-BI uptake up
Cc1ccsc1CN(C)C(=O)C1CCC(=O)N(CCc2cccc(F)c2)C1 (stereo not drawn) | -3 | -2 | 0 | 0 | 10 | -10
COc1ccc(C(=O)Nc2ccncc2)cc1[N+](=O)[O-] | 0 | -5 | -1 | -1 | 3 | -3
CC(C)N=c1cc2n(-c3ccc(Cl)cc3)c3ccccc3nc-2cc1Nc1ccc(Cl)cc1 | 12 | 1 | 1 | -8 | 83* | -83
CC(O)CNCCNCc1cccs1 (stereo not drawn) | 0 | 47* | 14 | x | -9 | 9
O=C(C[C@@H]1CC[C@@H]2[C@H](COC[C@H](O)CN2C(=O)c2cccnc2)O1)NCc1ccc(Cl)cc1 | -13 | x | x | 5[16.7 µM] | x | x
Cc1noc(C)c1NC(=O)Nc1cccc2c1O[C@@H](CN(C)C(=O)NC(C)C)[C@H](C)CN([C@H](C)CO)C2=O | 9 | x | x | 1[16.7 µM] | x | x
C[C@@H]1CN([C@@H](C)CO)S(=O)(=O)c2ccc(-c3ccccc3)cc2O[C@H]1CN(C)C(=O)C1CCC1 | x | x | x | 16[16.7 µM] | x | x
O=C(CSc1n[nH]c(-c2cccnc2)n1)Nc1ccccc1 | 3 | -2 | -1 | -2 | 1 | -1
COc1ccc(C)cc1S(=O)(=O)Nc1cc2c3c(c1)CC(=O)N3CCC2 | 0 | x | 0 | 34 | -2 | 2
Cc1ccsc1C(=O)NNC(=O)c1cccc(S(=O)(=O)N2CCCC2)c1 | -26 | 83* | 0 | 0 | 4 | -4
CCOC(=O)Cn1c(=O)oc2cc(S(=O)(=O)N(C)Cc3ccccc3)ccc21 | -4 | 76* | 0 | 11 | -10 | 10
O=S(=O)(c1cccc(-c2csc(N/N=C/c3ccco3)n2)c1)N1CCOCC1 | 10 | -5 | -2 | x | 72* | -72
C[C@H]1CN([C@@H](C)CO)C(=O)CCCn2cc(nn2)CO[C@H]1CN(C)Cc1cccnc1 | -5 | x | x | 3[16.7 µM] | x | x
CCCNC(=O)N[C@@H]1CC[C@H](CC(=O)NC2CCCCC2)O[C@@H]1CO | -2 | x | x | x | x | x
COc1ccc(NS(=O)(=O)c2cc(NC(=O)c3ccco3)ccc2N2CCCCC2)cc1 | -1 | -4 | -2 | 209* | 19 | -19
CSc1cc(CS(=O)(=O)c2ccccc2)nc(-c2ccccc2)n1 | -4 | 79* | -1 | -7 | 7 | -7
Cc1ccc(NCc2nnc(SCC(=O)Nc3ccccc3)n2CC2CCCO2)c(C)c1 (stereo not drawn) | 3 | -4 | -3 | 151* | 16 | -16
COc1cccc(/C=N/NC(=O)CNC(=O)COc2ccccc2)c1O | 43 | -1 | 0 | x | 40 | -40
COCc1cc(Sc2cccc(Cl)c2Cl)nc(-c2ccccc2)n1 | -15 | 36* | -1 | -2 | 20 | -20
CCOC(=O)C(=Cc1ccc(-c2ccsc2C(=O)OC)o1)C(=O)OCC | 3 | -1 | -1 | -8 | 76* | -76
CCS(=O)(=O)Nc1ccc2c(c1)C(=O)N(C)[C@H]1CC[C@@H](CC(=O)NCCOC)O[C@H]1CO2 | -4 | x | x | x | x | x
O=C(/C=C/c1ccco1)Nc1ccc2c(c1)OCO2 | 15 | 60* | x | x | 12 | -12
CCC(CN(C)C)Oc1cc(NCc2ccccc2)c2ncn(C(C)C)c2c1 (stereo not drawn) | 51* | 1 | 1 | -5 | -18 | 18
CCN(C(=O)CN1C(=O)/C(=C/c2ccccc2)SC1=S)C1CCS(=O)(=O)C1 (stereo not drawn) | -3 | 72* | 0 | -4 | -4 | 4
Cc1nccn1CC(=O)N/N=C/c1c[nH]c2ccccc12 | -6 | 8 | 0 | -8 | -1 | 1
COc1cccc2cc(-c3ccnc(N)n3)oc12 | -1 | 77* | 10 | -6 | -13 | 13
COCCOC(=O)c1[nH]c2c(c1C)C(=O)CC(c1cc(OC)c(OC)c(OC)c1)C2 (stereo not drawn) | -6 | -6 | -2 | x | 37 | -37
C[C@H](CO)N1C[C@H](C)[C@H](CN(C)C(=O)Nc2ccc(F)cc2)Oc2ccc(NC(=O)c3ccncc3)cc2C1=O | -9 | x | x | -2[16.7 µM] | x | x
C[C@H](CO)N1C[C@H](C)[C@H](CN(C)C(=O)CC2CC2)Oc2cc(C#CC(C)(C)O)ccc2S1(=O)=O | 16 | x | x | -8[16.7 µM] | x | x

High-throughput results from PubChem BioAssay.
